In brackets after ≈: the same amount, converted by molar mass.
Columns and labels:
[1] = molecular target: T1, Taste receptor type 2 member 8 (Homo sapiens, UniProt Q9NYW2); assay: Antagonist activity at recombinant human TAS2R8 stably expressed in cells co-expressing Galpha16gust44 assessed as inhibition of andrographolide-induced intracellular calcium level measured for 100 secs by fluo-4 dye based FLIPR assay; assay type: functional, cell-based
T1 sequence (Q9NYW2 whole entry): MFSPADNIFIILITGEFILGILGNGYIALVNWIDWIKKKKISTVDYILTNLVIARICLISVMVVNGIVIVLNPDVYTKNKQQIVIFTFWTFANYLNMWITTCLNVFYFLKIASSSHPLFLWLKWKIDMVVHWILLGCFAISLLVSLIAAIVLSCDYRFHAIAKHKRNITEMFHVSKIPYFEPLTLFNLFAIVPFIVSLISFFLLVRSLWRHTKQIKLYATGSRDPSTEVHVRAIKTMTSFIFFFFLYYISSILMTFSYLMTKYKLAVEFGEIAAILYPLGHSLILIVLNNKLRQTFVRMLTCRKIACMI
Summary of the method: (§1)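 Recombinant cells stably expressing G16t44 chimera and TAS2R8 (clones isolated by limiting dilution), plated 24 h before assay; loaded with fluo-4 in PBS 60 min, washed, rested 15 min in dark at RT. Andrographolide agonist at its EC80, premixed with antagonist and added together; final DMSO 0.5%. Baseline read 10 s, then fluorescence followed 100 s on FLIPR.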

[2] = Ratio of solubility of the compound in pH 7.1 buffer measured after 24 hrs to IC50 for antagonist activity at recombinant human TAS2R8 expressed in cells co-expressing Galpha16gust44 assessed as inhibition of andrographolide-induced intracellular calcium level; assay type: cell-based
[3] = Solubility of the compound in pH 7.1 buffer measured after 24 hrs; assay type: physicochemical
[4] = Stability of the compound in pH 2.8 buffer assessed as parent compound remaining measured after 24 hrs at 100 degC; assay type: physicochemical; conditions: read-out: Stability
[5] = Stability of the compound in pH 7.1 buffer assessed as parent compound remaining measured after 24 hrs at 100 degC; assay type: physicochemical; conditions: read-out: Stability
[6] = Drug metabolism in pH <6.5 buffer assessed as S6821 formation measured under room temperature
[7] = molecular target: T2, Taste receptor type 2 member 8 (Homo sapiens) (UniProt Q9NYW2); assay: Antagonist activity at recombinant human TAS2R8 stably expressed in cells co-expressing Galpha16gust44 assessed as inhibition of andrographolide-induced intracellular calcium level at 10 uM measured for 100 secs by fluo-4 dye based FLIPR assay relative to control; assay type: functional, cell-based; summary of the method: as §1
T2 sequence (whole entry): T1 sequence (Q9NYW2 whole entry)

Cc1noc(C)c1Cn1cc(NC(=O)c2cccc(O)c2)cn1
IC50 [1]: 400 nM

Cc1noc(C)c1Cn1cc(NC(=O)Cc2ccccc2)cn1
IC50 [1]: 800 nM

Cc1noc(C)c1Cn1cc(NS(=O)(=O)c2ccccc2)cn1
IC50 [1]: 4000 nM

Cc1noc(C)c1Cn1cc(NC(=O)c2ccccc2)cn1
IC50 [1]: 1700 to 2000 nM

COc1ccc(C(=O)Nc2cnn(Cc3c(C)noc3C)c2)cc1
IC50 [1]: 700 nM

Cc1noc(C)c1Cn1cc(N2C(=O)[C@@H](C)N(Cc3cccc(O)c3)C2=O)cn1
Ratio [2]: 3390
solubility at 24 h [3]: 61 µM (≈ 24.1 µg/mL)
remaining at 24 h [4]: > 99%
remaining at 24 h [5]: 92%

COc1ccc(C(=O)Nc2cnn(Cc3c(C)noc3C)c2)cc1OC
IC50 [1]: 1000 nM

Cc1noc(C)c1Cn1cc(N2C(=O)N(Cc3cccc(O)c3)C3(CCC3)C2=O)cn1
Ratio [2]: 77
solubility at 24 h [3]: 3 µM (≈ 1.26 µg/mL)
remaining at 24 h [4]: 97%
remaining at 24 h [5]: 98%
IC50 [1]: 40 nM

Cc1noc(C)c1Cn1cc(NC(=O)CCCc2ccccc2)cn1
IC50 [1]: 800 nM

Cc1noc(C)c1Cn1cc(NC(=O)CCc2ccccc2)cn1
IC50 [1]: 400 nM

COc1cccc(C(=O)Nc2cnn(Cc3c(C)noc3C)c2)n1
IC50 [1]: 700 nM

Cc1noc(C)c1Cn1cc(N2C(=O)CN(Cc3ccccc3)C2=O)cn1
solubility at 24 h [3]: 70 µM (≈ 25.6 µg/mL)
remaining at 24 h [4]: > 99%
remaining at 24 h [5]: 60%
IC50 [1]: 200 nM

Cc1noc(C)c1Cn1cc(NC(=O)c2ccccn2)cn1
IC50 [1]: 2300 nM

Cc1noc(C)c1Cn1cc(N2C(=O)CN(CC3CCCO3)C2=O)cn1 (stereo not drawn)
IC50 [1]: 1000 nM

COc1ccccc1CN1CC(=O)N(c2cnn(Cc3c(C)noc3C)c2)C1=O
Ratio [2]: 267
solubility at 24 h [3]: 16 µM (≈ 6.33 µg/mL)
IC50 [1]: 100 nM

COc1cccc(C(=O)Nc2cnn(Cc3c(C)noc3C)c2)c1
IC50 [1]: 700 nM

Cc1noc(C)c1Cn1cc(NC(=O)N(CC(=O)O)Cc2cccc(O)c2)cn1
Drug metabolism [6]: Metabolite detected

COc1ccccc1C(=O)Nc1cnn(Cc2c(C)noc2C)c1
IC50 [1]: 1900 nM

Cc1noc(C)c1Cn1cc(NC(=O)c2ccc(O)cc2)cn1
IC50 [1]: 500 nM

Cc1noc(C)c1Cn1cc(NC(=O)c2ccc3[nH]ccc3c2)cn1
IC50 [1]: 300 nM

CNC(=O)c1cccc(CN2CC(=O)N(c3cnn(Cc4c(C)noc4C)c3)C2=O)c1
IC50 [1]: 100 nM

Cc1noc(C)c1Cn1cc(N2C(=O)CN(Cc3ccccn3)C2=O)cn1
IC50 [1]: 1000 nM

Cc1noc(C)c1Cn1cc(N2C(=O)CNC2=O)cn1
IC50 [1]: 900 nM

Cc1noc(C)c1Cn1cc(N2C(=O)CN(CC3CCCCC3)C2=O)cn1
IC50 [1]: 300 nM

COc1ncccc1C(=O)Nc1cnn(Cc2c(C)noc2C)c1
IC50 [1]: 1100 nM

COC(=O)c1cccc(CN2CC(=O)N(c3cnn(Cc4c(C)noc4C)c3)C2=O)c1
IC50 [1]: 100 nM

Cc1noc(C)c1Cn1cc(N2Cc3ccccc3C2=O)cn1
IC50 [1]: 9000 nM

Cc1noc(C)c1Cn1cc(N2C(=O)N(Cc3cccc(O)c3)C3(CC3)C2=O)cn1
Ratio [2]: 1550
solubility at 24 h [3]: 31 µM (≈ 12.6 µg/mL)
remaining at 24 h [4]: > 99%
remaining at 24 h [5]: 96%

CCSc1ncccc1C(=O)Nc1cnn(Cc2c(C)noc2C)c1
inhibition [7]: 50%
IC50 [1]: 2300 nM

Cc1noc(C)c1Cn1cc(N2C(=O)C(=O)N(Cc3ccccc3)C2=O)cn1
IC50 [1]: 2000 nM

Cc1noc(C)c1Cn1cc(N2C(=O)N(Cc3cccc(O)c3)C(C)(CO)C2=O)cn1 (stereo not drawn)
Ratio [2]: 2660
solubility at 24 h [3]: 356 µM (≈ 151 µg/mL)
remaining at 24 h [4]: > 99%
remaining at 24 h [5]: 43%
IC50 [1]: 100 nM

Cc1noc(C)c1CN1CC(=O)N(c2cnn(Cc3c(C)noc3C)c2)C1=O
IC50 [1]: 400 nM

Cc1noc(C)c1Cn1cc(N2C(=O)[C@H](C)N(Cc3cccc(O)c3)C2=O)cn1
Ratio [2]: 3750
solubility at 24 h [3]: 60 µM (≈ 23.7 µg/mL)
remaining at 24 h [4]: > 99%
remaining at 24 h [5]: 92%

Cc1noc(C)c1Cn1cc(N2CCN(Cc3ccccc3)C2=O)cn1
IC50 [1]: 1000 nM

Cc1noc(C)c1Cn1cc(NC(=O)c2ccc3ocnc3c2)cn1
IC50 [1]: 3000 nM

Cc1noc(C)c1Cn1cc(NC(=O)c2ccccc2O)cn1
IC50 [1]: 1000 nM

Cc1noc(C)c1Cn1cc(NC(=O)Nc2ccccc2)cn1
IC50 [1]: 2000 nM

COc1cncc(C(=O)Nc2cnn(Cc3c(C)noc3C)c2)c1
IC50 [1]: 800 nM

Cc1noc(C)c1Cn1cc(N2C(=O)[C@H](CO)N(Cc3cccc(O)c3)C2=O)cn1
Ratio [2]: 57600
solubility at 24 h [3]: 2480 µM (≈ 1020 µg/mL)
remaining at 24 h [4]: 53%
remaining at 24 h [5]: 2%

Cc1noc(C)c1Cn1cc(N2C(=O)CN(Cc3ccc(O)cc3)C2=O)cn1
IC50 [1]: 40 nM

Cc1noc(C)c1Cn1cc(N2C(=O)CN(Cc3cccc(C(=O)O)c3)C2=O)cn1
IC50 [1]: 2000 nM

Cc1noc(C)c1Cn1cc(N2C(=O)CN(Cc3ccccc3O)C2=O)cn1
IC50 [1]: 100 nM

COc1ccc(OC)c(C(=O)Nc2cnn(Cc3c(C)noc3C)c2)c1
IC50 [1]: 300 nM

Cc1noc(C)c1Cn1cc(N2C(=O)c3ccccc3C2=O)cn1
solubility at 24 h [3]: 12 µM (≈ 3.87 µg/mL)
remaining at 24 h [4]: 3%
remaining at 24 h [5]: 5%
IC50 [1]: 200 nM

Cc1noc(C)c1Cn1cc(N2C(=O)CN(Cc3ccccc3F)C2=O)cn1
Ratio [2]: 600
solubility at 24 h [3]: 51 µM (≈ 19.6 µg/mL)
IC50 [1]: 100 nM

Cc1noc(C)c1Cn1cc(NC(=O)NCc2ccccc2)cn1
IC50 [1]: 1000 nM

Cc1cc(CN2CC(=O)N(c3cnn(Cc4c(C)noc4C)c3)C2=O)n(C)n1
IC50 [1]: 200 nM

From ChEMBL document CHEMBL4342523, “Discovery and Development of S6821 and S7958 as Potent TAS2R8 Antagonists” (J Med Chem, 2020)
